According to ChEMBL document CHEMBL3585281, “Antibacterial Labdane Diterpenoids from Vitex vestita” (2015):
Converted amounts (≈) assume the structure as drawn.

Legend:
Format in all cases: functional
[1] = tested on: Enterococcus hirae; test: Antibacterial activity against Enterococcus hirae CIP 5855 after 18 hrs by agar dilution method; conditions: CIP 5855, 18 h
How it was run: (§1)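 Agar-dilution MIC against Gram-positive strains. Compounds in DMSO, geometric dilutions giving final 100−0.75 mg/L in Mueller Hinton agar. Strains grown 18 h at 37 °C in trypticase soy broth, diluted in sterile water, spotted by Steers inoculator (about 1000 UFC/spot). Plates incubated 18 h at 37 °C; DMSO blank; ofloxacin positive control. MIC = lowest concentration with no visible growth.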

[2] = tested on: Corynebacterium striatum; test: Antibacterial activity against Corynebacterium striatum N840 after 18 hrs by agar dilution method; conditions: N840, 18 h; how it was run: as §1
[3] = tested on: Bacillus cereus; test: Antibacterial activity against Bacillus cereus N349 after 18 hrs by agar dilution method; conditions: N349, 18 h; how it was run: as §1
[4] = tested on: Staphylococcus aureus; test: Antibacterial activity against Staphylococcus aureus CRBIP 2121 after 18 hrs by agar dilution method; conditions: CRBIP 2121, 18 h; how it was run: as §1
[5] = tested on: Enterococcus faecalis; test: Antibacterial activity against Enterococcus faecalis N491 after 18 hrs by agar dilution method; conditions: N491, 18 h; how it was run: as §1
[6] = tested on: Staphylococcus aureus; test: Antibacterial activity against Staphylococcus aureus CIP 5710 after 18 hrs by agar dilution method; conditions: CIP 5710, 18 h; how it was run: as §1
[7] = tested on: Staphylococcus epidermidis; test: Antibacterial activity against Staphylococcus epidermidis CIP 53124 after 18 hrs by agar dilution method; conditions: CIP 53124, 18 h; how it was run: as §1
[8] = tested on: Staphylococcus aureus; test: Antibacterial activity against Staphylococcus aureus CIP 483 after 18 hrs by agar dilution method; conditions: CIP 483, 18 h; how it was run: as §1
[9] = tested on: Enterococcus faecalis; test: Antibacterial activity against Enterococcus faecalis N518 after 18 hrs by agar dilution method; conditions: N518, 18 h; how it was run: as §1
[10] = tested on: Enterococcus faecalis; test: Antibacterial activity against Enterococcus faecalis CIP 104676 after 18 hrs by agar dilution method; conditions: CIP 104676, 18 h; how it was run: as §1
[11] = tested on: Listeria monocytogenes; test: Antibacterial activity against Listeria monocytogenes N851 after 18 hrs by agar dilution method; conditions: N851, 18 h; how it was run: as §1
[12] = tested on: Staphylococcus intermedius; test: Antibacterial activity against Staphylococcus intermedius N987 after 18 hrs by agar dilution method; conditions: N987, 18 h; how it was run: as §1
[13] = tested on: Mammaliicoccus sciuri; test: Antibacterial activity against Staphylococcus sciuri N993 after 18 hrs by agar dilution method; conditions: N993, 18 h; how it was run: as §1
[14] = tested on: Enterococcus faecium; test: Antibacterial activity against Enterococcus faecium N490 after 18 hrs by agar dilution method; conditions: N490, 18 h; how it was run: as §1
[15] = tested on: Enterococcus faecium; test: Antibacterial activity against Enterococcus faecium N733 after 18 hrs by agar dilution method; conditions: N733, 18 h; how it was run: as §1
[16] = tested on: Enterococcus faecalis; test: Antibacterial activity against Enterococcus faecalis CIP 103214 after 18 hrs by agar dilution method; conditions: CIP 103214, 18 h; how it was run: as §1
[17] = tested on: Enterococcus faecium; test: Antibacterial activity against Enterococcus faecium CIP 107387 after 18 hrs by agar dilution method; conditions: CIP 107387, 18 h; how it was run: as §1
[18] = tested on: Bacillus cereus; test: Antibacterial activity against Bacillus cereus CIP 6624 after 18 hrs by agar dilution method; conditions: CIP 6624, 18 h; how it was run: as §1
[19] = tested on: Enterococcus durans; test: Antibacterial activity against Enterococcus durans CIP 104999 after 18 hrs by agar dilution method; conditions: CIP 104999, 18 h; how it was run: as §1
[20] = tested on: Enterococcus casseliflavus; test: Antibacterial activity against Enterococcus casseliflavus CIP 103018 after 18 hrs by agar dilution method; conditions: CIP 103018, 18 h; how it was run: as §1
[21] = tested on: Enterococcus faecalis; test: Antibacterial activity against Enterococcus faecalis N520 after 18 hrs by agar dilution method; conditions: N520, 18 h; how it was run: as §1
[22] = tested on: Enterococcus gallinarum; test: Antibacterial activity against Enterococcus gallinarum N489 after 18 hrs by agar dilution method; conditions: N489, 18 h; how it was run: as §1
[23] = tested on: Bacillus spizizenii; test: Antibacterial activity against Bacillus subtilis ATCC 6633 after 18 hrs by agar dilution method; conditions: ATCC 6633, 18 h; how it was run: as §1
[24] = tested on: Listeria monocytogenes; test: Antibacterial activity against Listeria monocytogenes N783 after 18 hrs by agar dilution method; conditions: N783, 18 h; how it was run: as §1
[25] = tested on: Listeria monocytogenes; test: Antibacterial activity against Listeria monocytogenes CIP 103575 after 18 hrs by agar dilution method; conditions: CIP 103575, 18 h; how it was run: as §1
[26] = tested on: Bacillus cereus; test: Antibacterial activity against Bacillus cereus N190 after 18 hrs by agar dilution method; conditions: N190, 18 h; how it was run: as §1
[27] = tested on: Staphylococcus aureus; test: Antibacterial activity against Staphylococcus aureus CIP 7625 after 18 hrs by agar dilution method; conditions: CIP 7625, 18 h; how it was run: as §1
[28] = tested on: Staphylococcus aureus; test: Antibacterial activity against Staphylococcus aureus CIP 53154 after 18 hrs by agar dilution method; conditions: CIP 53154, 18 h; how it was run: as §1
[29] = tested on: Enterococcus faecium; test: Antibacterial activity against Enterococcus faecium N507 after 18 hrs by agar dilution method; conditions: N507, 18 h; how it was run: as §1
[30] = tested on: Listeria innocua; test: Antibacterial activity against Listeria innocua E044 after 18 hrs by agar dilution method; conditions: E044, 18 h; how it was run: as §1
[31] = tested on: Streptococcus agalactiae; test: Antibacterial activity against Streptococcus agalactiae CIP 103227 after 18 hrs by agar dilution method; conditions: ATCC 13813, 18 h; how it was run: as §1
[32] = tested on: Staphylococcus haemolyticus; test: Antibacterial activity against Staphylococcus haemolyticus CIP 8156 after 18 hrs by agar dilution method; conditions: CIP 8156, 18 h; how it was run: as §1
[33] = tested on: Staphylococcus aureus; test: Antibacterial activity against Staphylococcus aureus ATCC 9144 oxford after 18 hrs by agar dilution method; how it was run: as §1
[34] = tested on: Enterococcus gallinarum; test: Antibacterial activity against Enterococcus gallinarum CIP 105985 after 18 hrs by agar dilution method; conditions: CIP 105985, 18 h; how it was run: as §1
[35] = tested on: Enterococcus avium; test: Antibacterial activity against Enterococcus avium CIP 104053 after 18 hrs by agar dilution method; conditions: CIP 104053, 18 h; how it was run: as §1
[36] = tested on: Staphylococcus saprophyticus; test: Antibacterial activity against Staphylococcus saprophyticus CIP 76125 after 18 hrs by agar dilution method; conditions: CIP 76125, 18 h; how it was run: as §1
[37] = tested on: Enterococcus faecium; test: Antibacterial activity against Enterococcus faecium N823 after 18 hrs by agar dilution method; conditions: N823, 18 h; how it was run: as §1
[38] = tested on: Staphylococcus aureus; test: Antibacterial activity against Staphylococcus aureus ATCC 25923 after 18 hrs by agar dilution method; conditions: ATCC 25923, 18 h; how it was run: as §1
[39] = tested on: Staphylococcus aureus; test: Antibacterial activity against Staphylococcus aureus CIP 53156 after 18 hrs by agar dilution method; conditions: CIP 53156, 18 h; how it was run: as §1
[40] = tested on: Listeria monocytogenes; test: Antibacterial activity against Listeria monocytogenes N836 after 18 hrs by agar dilution method; conditions: N836, 18 h; how it was run: as §1
[41] = tested on: Enterococcus casseliflavus; test: Antibacterial activity against Enterococcus casseliflavus N487 after 18 hrs by agar dilution method; conditions: N487, 18 h; how it was run: as §1
[42] = tested on: Enterococcus faecium; test: Antibacterial activity against Enterococcus faecium CIP 103014 after 18 hrs by agar dilution method; conditions: CIP 103014, 18 h; how it was run: as §1
[43] = tested on: Staphylococcus saprophyticus; test: Antibacterial activity against Staphylococcus saprophyticus E260 after 18 hrs by agar dilution method; conditions: E260, 18 h; how it was run: as §1
[44] = tested on: Enterococcus gallinarum; test: Antibacterial activity against Enterococcus gallinarum N492 after 18 hrs by agar dilution method; conditions: N492, 18 h; how it was run: as §1
[45] = tested on: Bacillus cereus; test: Antibacterial activity against Bacillus cereus N258 after 18 hrs by agar dilution method; conditions: N258, 18 h; how it was run: as §1
[46] = tested on: Staphylococcus lugdunensis; test: Antibacterial activity against Staphylococcus lugdunensis ATCC 43809 after 18 hrs by agar dilution method; conditions: ATCC 43809, 18 h; how it was run: as §1

MIC [1]: 1.4 µM (≈ 0.512 µg/mL) | MIC [2]: 350 µM (≈ 128 µg/mL) | MIC [3]: 11 µM (≈ 4.02 µg/mL) | MIC [4]: 175 µM (≈ 63.9 µg/mL) | MIC [5]: 0.7 µM (≈ 0.256 µg/mL) | MIC [6]: 0.7 µM (≈ 0.256 µg/mL) | MIC [7]: ≤ 0.2 µM | MIC [8]: 0.3 µM (≈ 0.11 µg/mL) | MIC [9]: 0.7 µM (≈ 0.256 µg/mL) | MIC [10]: 1.4 µM (≈ 0.512 µg/mL) | MIC [11]: 0.7 µM (≈ 0.256 µg/mL) | MIC [12]: 88 µM (≈ 32.2 µg/mL) | MIC [13]: 0.7 µM (≈ 0.256 µg/mL) | MIC [14]: 22 µM (≈ 8.04 µg/mL) | MIC [15]: > 350 µM | MIC [16]: 1.4 µM (≈ 0.512 µg/mL) | MIC [17]: 175 µM (≈ 63.9 µg/mL) | MIC [18]: 11 µM (≈ 4.02 µg/mL) | MIC [19]: 1.4 µM (≈ 0.512 µg/mL) | MIC [20]: 0.7 µM (≈ 0.256 µg/mL) | MIC [21]: 3 µM (≈ 1.1 µg/mL) | MIC [22]: 0.7 µM (≈ 0.256 µg/mL) | MIC [23]: ≤ 0.2 µM | MIC [24]: 0.7 µM (≈ 0.256 µg/mL) | MIC [25]: 0.7 µM (≈ 0.256 µg/mL) | MIC [26]: 44 µM (≈ 16.1 µg/mL) | MIC [27]: 0.3 µM (≈ 0.11 µg/mL) | MIC [28]: 0.3 µM (≈ 0.11 µg/mL) | MIC [29]: 350 µM (≈ 128 µg/mL) | MIC [30]: 0.7 µM (≈ 0.256 µg/mL) | MIC [31]: ≤ 0.2 µM | MIC [33]: ≤ 0.2 µM | MIC [34]: 1.4 µM (≈ 0.512 µg/mL) | MIC [35]: 0.7 µM (≈ 0.256 µg/mL) | MIC [36]: 0.7 µM (≈ 0.256 µg/mL) | MIC [37]: 350 µM (≈ 128 µg/mL) | MIC [38]: 0.3 µM (≈ 0.11 µg/mL) | MIC [39]: ≤ 0.2 µM | MIC [40]: 0.7 µM (≈ 0.256 µg/mL) | MIC [41]: 0.7 µM (≈ 0.256 µg/mL) | MIC [42]: 0.7 µM (≈ 0.256 µg/mL) | MIC [43]: 0.7 µM (≈ 0.256 µg/mL) | MIC [44]: 0.7 µM (≈ 0.256 µg/mL) | MIC [45]: 11 µM (≈ 4.02 µg/mL) | MIC [46]: 0.7 µM (≈ 0.256 µg/mL)
SMILES: CC1(C)S[C@@H]2[C@H](NC(=O)[C@H](N)c3ccc(O)cc3)C(=O)N2[C@H]1C(=O)O [AMOXICILLIN]
MIC [32]: ≤ 0.2 µM
